Legend:
Parameters in all cases: dose 5 mg/kg, dosed compound name [14C]CS-1036, route oral
Conditions in all cases: in vivo
[1] = Drug uptake in albino F344/DuCrlCrlj rat brown fat at 5 mg/kg, po after 8 hrs by liquid scintillation counting; assay type: ADME, organism-based, Brown adipose tissue
Lung [2] = assay: Drug uptake in albino F344/DuCrlCrlj rat lung at 5 mg/kg, po after 336 hrs by liquid scintillation counting; assay type: ADME, organism-based
[3] = Drug uptake in albino F344/DuCrlCrlj rat fat at 5 mg/kg, po after 8 hrs by liquid scintillation counting; assay type: ADME, organism-based, Adipose tissue
Summary of the method: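 Male F344/DuCrlCrlj rats (bought at 7 weeks, acclimatized 5–6 days; 159–167 g; n = 3 per time point) received a single oral dose of [14C]CS-1036 at 5 mg/kg. White adipose tissue was collected after abdominal aortic bleeding at 1, 4, 8, 24, 72, 168 or 336 h. Samples were counted by LSC with external-standard efficiency correction. Results were converted to ng equivalents per g from specific activity and sample weight.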

[4] = Drug uptake in albino F344/DuCrlCrlj rat urinary bladder assessed as ng equivalent of CS-1036 at 5 mg/kg, po after 336 hrs by liquid scintillation counting; assay type: ADME, organism-based
Zone of skin = assay: Drug uptake in albino F344/DuCrlCrlj rat skin assessed as ng equivalent of CS-1036 at 5 mg/kg, po after 336 hrs by liquid scintillation counting; assay type: ADME, organism-based
[5] = Drug uptake in albino F344/DuCrlCrlj rat bone marrow assessed as ng equivalent of CS-1036 at 5 mg/kg, po after 72 hrs by liquid scintillation counting; assay type: ADME, organism-based
Adrenal gland = assay: Drug uptake in albino F344/DuCrlCrlj rat adrenal gland assessed as ng equivalent of CS-1036 at 5 mg/kg, po after 1 hr by liquid scintillation counting; assay type: ADME, organism-based
Stomach [6] = assay: Drug uptake in albino F344/DuCrlCrlj rat stomach assessed as ng equivalent of CS-1036 at 5 mg/kg, po after 72 hrs by liquid scintillation counting; assay type: ADME, organism-based
Kidney = assay: Drug uptake in albino F344/DuCrlCrlj rat kidney assessed as ng equivalent of CS-1036 at 5 mg/kg, po after 8 hrs by liquid scintillation counting; assay type: ADME, organism-based
Spleen = assay: Drug uptake in albino F344/DuCrlCrlj rat spleen at 5 mg/kg, po after 4 hrs by liquid scintillation counting; assay type: ADME, organism-based
Pancreas = assay: Drug uptake in albino F344/DuCrlCrlj rat pancreas at 5 mg/kg, po after 4 hrs by liquid scintillation counting; assay type: ADME, organism-based
Small intestine [7] = assay: Drug uptake in albino F344/DuCrlCrlj rat small intestine at 5 mg/kg, po after 336 hrs by liquid scintillation counting; assay type: ADME, organism-based
Blood [8] = assay: Drug uptake in albino F344/DuCrlCrlj rat blood assessed as ng equivalent of CS-1036 at 5 mg/kg, po after 336 hrs by liquid scintillation counting; assay type: ADME, organism-based
Summary of the method: (§1)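 Male F344/DuCrlCrlj rats (159–167 g; n = 3 per time point) received a single oral dose of [14C]CS-1036 at 5 mg/kg. Blood was taken from the abdominal aorta at 1, 4, 8, 24, 72, 168 and 336 h. Radioactivity was counted by LSC with external-standard efficiency correction. Results were converted to ng equivalent of CS-1036/ml using specific activity and sample volume, and reported as mean + S.D.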

Small intestine [9] = assay: Drug uptake in albino F344/DuCrlCrlj rat small intestine at 5 mg/kg, po after 24 hrs by liquid scintillation counting; assay type: ADME, organism-based
Liver [10] = assay: Drug uptake in albino F344/DuCrlCrlj rat liver assessed as ng equivalent of CS-1036 at 5 mg/kg, po after 24 hrs by liquid scintillation counting; assay type: ADME, organism-based
Thymus [11] = assay: Drug uptake in albino F344/DuCrlCrlj rat thymus assessed as ng equivalent of CS-1036 at 5 mg/kg, po after 168 hrs by liquid scintillation counting; assay type: ADME, organism-based
Large intestine = assay: Drug uptake in albino F344/DuCrlCrlj rat large intestine at 5 mg/kg, po after 336 hrs by liquid scintillation counting; assay type: ADME, organism-based
Plasma [12] = assay: Drug uptake in albino F344/DuCrlCrlj rat plasma assessed as ng equivalent of CS-1036 at 5 mg/kg, po after 72 hrs by liquid scintillation counting; assay type: ADME, organism-based
Blood [13] = assay: Drug uptake in albino F344/DuCrlCrlj rat blood assessed as ng equivalent of CS-1036 at 5 mg/kg, po after 24 hrs by liquid scintillation counting; assay type: ADME, organism-based; summary of the method: as §1
Small intestine [14] = assay: Drug uptake in albino F344/DuCrlCrlj rat small intestine assessed as ng equivalent of CS-1036 at 5 mg/kg, po after 336 hrs by liquid scintillation counting; assay type: ADME, organism-based
Lung [15] = assay: Drug uptake in albino F344/DuCrlCrlj rat lung assessed as ng equivalent of CS-1036 at 5 mg/kg, po after 72 hrs by liquid scintillation counting; assay type: ADME, organism-based
Plasma [16] = assay: Drug uptake in albino F344/DuCrlCrlj rat plasma at 5 mg/kg, po after 4 hrs by liquid scintillation counting; assay type: ADME, organism-based
[17] = Drug uptake in albino F344/DuCrlCrlj rat brown fat assessed as ng equivalent of CS-1036 at 5 mg/kg, po after 72 hrs by liquid scintillation counting; assay type: ADME, organism-based, Brown adipose tissue
Small intestine [18] = assay: Drug uptake in albino F344/DuCrlCrlj rat small intestine at 5 mg/kg, po after 72 hrs by liquid scintillation counting; assay type: ADME, organism-based
Lung [19] = assay: Drug uptake in albino F344/DuCrlCrlj rat lung assessed as ng equivalent of CS-1036 at 5 mg/kg, po after 24 hrs by liquid scintillation counting; assay type: ADME, organism-based
Liver [20] = assay: Drug uptake in albino F344/DuCrlCrlj rat liver assessed as ng equivalent of CS-1036 at 5 mg/kg, po after 1 hr by liquid scintillation counting; assay type: ADME, organism-based
Stomach [21] = assay: Drug uptake in albino F344/DuCrlCrlj rat stomach at 5 mg/kg, po after 24 hrs by liquid scintillation counting; assay type: ADME, organism-based
Thymus [22] = assay: Drug uptake in albino F344/DuCrlCrlj rat thymus assessed as ng equivalent of CS-1036 at 5 mg/kg, po after 4 hrs by liquid scintillation counting; assay type: ADME, organism-based
Stomach [23] = assay: Drug uptake in albino F344/DuCrlCrlj rat stomach at 5 mg/kg, po after 336 hrs by liquid scintillation counting; assay type: ADME, organism-based
[24] = Drug uptake in albino F344/DuCrlCrlj rat skeletal muscle assessed as ng equivalent of CS-1036 at 5 mg/kg, po after 8 hrs by liquid scintillation counting; assay type: ADME, organism-based, Muscle tissue
Aorta = assay: Drug uptake in albino F344/DuCrlCrlj rat aorta at 5 mg/kg, po after 24 hrs by liquid scintillation counting; assay type: ADME, organism-based
Blood [25] = assay: Drug uptake in albino F344/DuCrlCrlj rat blood at 5 mg/kg, po after 72 hrs by liquid scintillation counting; assay type: ADME, organism-based
Summary of the method: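 Male rats (159–167 g; n = 3) received a single oral dose of [14C]CS-1036 at 5 mg/kg. Blood was drawn from the abdominal aorta at 1, 4, 8, 24, 72, 168 and 336 h. Radioactivity was counted by LSC with external-standard efficiency correction. Results are expressed as ng equivalent/ml from the specific activity and sample volume; mean + S.D.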

[26] = Drug uptake in albino F344/DuCrlCrlj rat skeletal muscle at 5 mg/kg, po after 4 hrs by liquid scintillation counting; assay type: ADME, organism-based, Muscle tissue

C[C@H]1O[C@@H](O[C@H]2[C@H](O)[C@@H](O)[C@@H](O[14C@H]3[14C@H](O)[14CH2]N[14C@@H]3[14CH2]O)O[C@@H]2CO)[C@H](O)[C@@H](O)[C@@H]1O
Radiolabel recovery [1]: 28.9 ngequiv/g
Radiolabel recovery (Lung [2]): 8.43 ngequiv/g
Radiolabel recovery [3]: 14 ngequiv/g
Radiolabel recovery [4]: 5.5 ngequiv/g
Radiolabel recovery (Zone of skin): 16.4 ngequiv/g
Radiolabel recovery [5]: 18.1 ngequiv/g
Radiolabel recovery (Adrenal gland): 3.3 ngequiv/g
Radiolabel recovery (Stomach [6]): 21.8 ngequiv/g
Radiolabel recovery (Kidney): 1970 ngequiv/g
Radiolabel recovery (Spleen): 35.1 ngequiv/g
Radiolabel recovery (Pancreas): 249 ngequiv/g
Radiolabel recovery (Small intestine [7]): 6.54 ngequiv/g
Radiolabel recovery (Blood [8]): 0.2 ngequiv/ml
Radiolabel recovery (Small intestine [9]): 94.4 ngequiv/g
Radiolabel recovery (Liver [10]): 37 ngequiv/g
Radiolabel recovery (Thymus [11]): 5.4 ngequiv/g
Radiolabel recovery (Large intestine): 9.86 ngequiv/g
Radiolabel recovery (Plasma [12]): 8 ngequiv/ml
Radiolabel recovery (Blood [13]): 4 ngequiv/ml
Radiolabel recovery (Small intestine [14]): 1.92 ngequiv/g
Radiolabel recovery (Lung [15]): 5.1 ngequiv/g
Radiolabel recovery (Plasma [16]): 60.1 ngequiv/ml
Radiolabel recovery [17]: 136 ngequiv/g
Radiolabel recovery (Small intestine [18]): 41.3 ngequiv/g
Radiolabel recovery (Lung [19]): 12.8 ngequiv/g
Radiolabel recovery (Liver [20]): 60 ngequiv/g
Radiolabel recovery (Stomach [21]): 118 ngequiv/g
Radiolabel recovery (Thymus [22]): 2.8 ngequiv/g
Radiolabel recovery (Stomach [23]): 11.9 ngequiv/g
Radiolabel recovery [24]: 11.2 ngequiv/g
Radiolabel recovery (Aorta): 35.2 ngequiv/g
Radiolabel recovery (Blood [25]): 16.1 ngequiv/ml
Radiolabel recovery [26]: 41.4 ngequiv/g

From ChEMBL document CHEMBL3526002, “Tissue distribution and identification of radioactivity components at elimination phase after oral administration of [¹⁴C]CS-1036, an α-amylase inhibitor, to rats” (Drug Metab Dispos, 2013)
